Reference: ChEMBL document CHEMBL4680156, “Discovery of novel pyrido-pyrrolidine hybrid compounds as alpha-glucosidase inhibitors and alternative agent for control of type 1 diabetes” (Eur J Med Chem, 2020)
Converted amounts (≈) assume the structure as drawn. The source made the active and inactive calls. The rule behind the calls is not given here.

Key:
[1] = molecular target: T1, Tissue alpha-L-fucosidase (Bos taurus, UniProt Q2KIM0); test: Inhibition of bovine kidney alpha-fucosidase using […] as substrate incubated for 10 mins by spectrophotometric method
T1 sequence (Q2KIM0 whole entry): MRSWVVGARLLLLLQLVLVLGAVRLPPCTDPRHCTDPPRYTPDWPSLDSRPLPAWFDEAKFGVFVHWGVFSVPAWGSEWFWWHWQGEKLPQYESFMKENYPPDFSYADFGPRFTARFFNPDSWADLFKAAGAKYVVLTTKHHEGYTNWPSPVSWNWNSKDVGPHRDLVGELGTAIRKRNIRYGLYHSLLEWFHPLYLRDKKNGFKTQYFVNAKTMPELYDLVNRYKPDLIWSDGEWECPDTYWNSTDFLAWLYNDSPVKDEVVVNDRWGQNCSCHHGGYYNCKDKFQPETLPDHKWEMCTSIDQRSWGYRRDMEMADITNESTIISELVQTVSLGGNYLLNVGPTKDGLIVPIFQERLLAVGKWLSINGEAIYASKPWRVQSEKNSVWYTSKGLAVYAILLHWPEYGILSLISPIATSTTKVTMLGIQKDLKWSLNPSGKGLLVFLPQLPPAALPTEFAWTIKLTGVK

[2] = Competitive inhibition of Saccharomyces cerevisiae alpha-glucosidase using PNPG as substrate incubated for 10 mins by Lineweaver-Burk plot analysis
How it was run: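 Yeast α-glucosidase kinetics used pNPG at 1, 2, 3, 4 and 5 mM without inhibitor or with inhibitor at 2 and 10 μM, at 37 °C. Absorbance read at 420 nm. Mode of inhibition came from Km/Vmax changes on Lineweaver–Burk double-reciprocal plots; Ki derived […].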

Saccharomyces cerevisiae [3] = test: Binding affinity to Saccharomyces cerevisiae alpha-glucosidase assessed as protein with alpha-helical structure at 0.32 ug/ml by CD spectroscopic method (reference value: 5.3%); conditions: dose 0.32 µg/ml
How it was run: (§1)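 Compound was added at different concentrations to yeast α-glucosidase (30 U/ml). CD spectra were taken with 3 accumulations (negative bands at 209 and 222 nm). α-Helix and β-sheet content were estimated with secondary-structure estimation software.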

Saccharomyces cerevisiae [4] = test: Binding affinity to Saccharomyces cerevisiae alpha-glucosidase assessed as protein with alpha-helical structure at 0.64 ug/ml by CD spectroscopic method (reference value: 5.3%); conditions: dose 0.64 µg/ml; how it was run: as §1
Saccharomyces cerevisiae [5] = test: Binding affinity to Saccharomyces cerevisiae alpha-glucosidase assessed as protein with beta-sheet structure at 0.32 ug/ml by CD spectroscopic method (reference value: 68%); conditions: dose 0.32 µg/ml; how it was run: as §1
Saccharomyces cerevisiae [6] = test: Binding affinity to Saccharomyces cerevisiae alpha-glucosidase assessed as protein with beta-sheet structure at 0.64 ug/ml by CD spectroscopic method (reference value: 68%); conditions: dose 0.64 µg/ml; how it was run: as §1
[7] = Drug recovery in mouse plasma at 10 uM after 6 hrs by LC-MS/MS analysis; format: ADME, cell-free; conditions: read-out: Drug recovery
How it was run: (§2)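 Equilibrium dialysis: plasma with compound at 10 μM final on one side, 100 mM sodium phosphate pH 7.4 on the other. Equilibrated at 37 ± 1 °C for 6 h with shaking at 500 rpm. Both sides were sampled, proteins precipitated with organic solvent, and supernatants analysed by LC-MS/MS.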

[8] = Thermodynamic solubility of compound in phosphate buffer at 1 mg/ml at pH 7.4 after 24 hrs by HPLC analysis; format: physicochemical; conditions: read-out: Therm_solubility
How it was run: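 1 mg compound incubated in 1 mL phosphate buffer saline (pH 7.4) for 24 h with vortexing at 500 rpm. Samples were then centrifuged and the supernatant injected into HPLC to quantify dissolved compound.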

[9] = Permeability of compound at pH 7.4 after 4 hrs by GIT PAMPA method; format: ADME; conditions: read-out: permeability
How it was run: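 GIT PAMPA: compound in the donor plate at pH 7.4, with GIT-0 lipid coated on the acceptor membrane and sink buffer in the acceptor plate. Incubated 4 h; donor and acceptor aliquots were read by UV to give permeability.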

[10] = Stability in mouse liver microsomes assessed as CYP450-mediated drug degradation by measuring proportion of compound metabolised at 1 uM up to 60 mins in presence of NADPH by LC-MS/MS analysis; format: ADME; conditions: read-out: Drug degradation
How it was run: (§3)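 Liver microsomes (1.0 mg protein/mL) were incubated with compound at 1 μM; reactions were started with 1 mM NADPH. No-NADPH incubations (0 and 60 min) served as stability controls. Reactions were stopped at 0, 5, 15, 30 and 60 min with ice-cold acetonitrile containing internal standard, then centrifuged. Parent loss was tracked by LC-MS/MS.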

[11] = Half life in mouse liver microsomes at 1 uM up to 60 mins in presence of NADPH by LC-MS/MS analysis; format: ADME, Microsome; how it was run: as §3
[12] = Half life in rat liver microsomes at 1 uM up to 60 mins in presence of NADPH by LC-MS/MS analysis; format: ADME, Microsome; how it was run: as §3
[13] = Half life in human liver microsomes at 1 uM up to 60 mins in presence of NADPH by LC-MS/MS analysis; format: ADME, Microsome; how it was run: as §3
[14] = Intrinsic clearance in mouse liver microsomes at 1 uM up to 60 mins in presence of NADPH by LC-MS/MS analysis; format: ADME, Microsome; conditions: 1 h; how it was run: as §3
[15] = Clearance in mouse; format: ADME, organism-based; conditions: in vivo
[16] = Clearance in rat; format: ADME; conditions: in vivo
[17] = Clearance in human; format: ADME; how it was run: as §3
[18] = Protein binding in rat plasma assessed as unbound fraction at 10 uM after 6 hrs by LC-MS/MS analysis; format: ADME, cell-free; how it was run: as §2
[19] = Protein binding in human plasma assessed as unbound fraction at 10 uM after 6 hrs by LC-MS/MS analysis; format: ADME, cell-free; how it was run: as §2
[20] = Protein binding in rat plasma assessed as bound fraction at 10 uM after 6 hrs by LC-MS/MS analysis; format: ADME, cell-free; conditions: read-out: PPB (converted); how it was run: as §2
[21] = Protein binding in human plasma assessed as bound fraction at 10 uM after 6 hrs by LC-MS/MS analysis; format: ADME, cell-free; conditions: read-out: PPB (converted); how it was run: as §2
[22] = Drug recovery in rat plasma at 10 uM after 6 hrs by LC-MS/MS analysis; format: ADME, cell-free; conditions: read-out: Drug recovery; how it was run: as §2
BRIN-BD11 = test: Induction of rat BRIN-BD11 cell proliferation at 1 uM after 24 hrs by MTT assay; format: functional
How it was run: (§4)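 BRIN-BD11 rat β-cells were seeded at 10^4 cells/well in RPMI and left overnight. They were exposed 24 h to compound at 100, 30, 10, 3, 1, 0.3 and 0.1 μM. MTT (5 mg/ml stock) was added for 90 min at 37 °C, formazan dissolved in DMSO, and absorbance read at 560 nm.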

[23] = Cytotoxicity against rat BRIN-BD11 cells assessed as reduction in cell viability at >=10 uM after 24 hrs by MTT assay; format: cell-based; conditions: brin-bd11, 24 h; how it was run: as §4
Saccharomyces cerevisiae [24] = test: Potency index, ratio of acarbose IC50 to test compound IC50 for inhibition of Saccharomyces cerevisiae alpha-glucosidase using PNPG as substrate incubated for 10 mins by spectrophotometric method
Rattus norvegicus = test: Decrease in post prandial glucose level in type 1 diabetic Sprague-Dawley rat model at 60 mg/kg, po administered once daily for 28 days; conditions: time 28.0 day

Molecule `CCOC(=O)c1ccc(-n2c(/C=C3\OC(=O)c4c3cc(C)[nH]c4=O)ccc2CO)cc1` has an IC50 [1] of 30.4 µM, a Ki [2] of 29.9 µM and an Activity (Saccharomyces cerevisiae [3]) of 5.2%. It also gave an Activity (Saccharomyces cerevisiae [4]) of 6.6%, an Activity (Saccharomyces cerevisiae [5]) of 63% and an Activity (Saccharomyces cerevisiae [6]) of 58.9%. The remaining at 6 h, 10 µM [7] was 15%, the solubility thermodynamic at 24 h [8] was 0.1 µg/mL (≈ 0.238 µM) and the Papp at 4 h [9] was 15 ×10⁻⁶ cm/s. The metabolised at 1 h, 1 µM [10] was 99%, the half-life at 1 µM [11] was 9 min and the half-life at 1 µM [12] was 15 min. For the same molecule, the half-life at 1 µM [13] was 13 min, the CLint [14] was 74.1 µL/min/mg and the clearance [15] was 60.3 mL/min/kg. It also gave a clearance [16] of 35.2 mL/min/kg, a clearance [17] of 15.1 mL/min/kg and a fraction unbound at 6 h, 10 µM [18] of 0.0156. The fraction unbound at 6 h, 10 µM [19] was 0.107, the fraction unbound at 6 h, 10 µM [20] was 0.0156 and the fraction unbound at 6 h, 10 µM [21] was 0.107. The remaining at 6 h, 10 µM [22] was 1.95%, the Activity (BRIN-BD11) was “Active” and the Activity [23] was “Toxic”. For the same molecule, the Ratio IC50 (Saccharomyces cerevisiae [24]) was 4 and the inhibition (Rattus norvegicus) was “inactive”.
